The results in this text go back to ChEMBL document CHEMBL3244040, “Synthesis and topical antiinflammatory properties of 17,21-bis(acetyloxy)-6beta,9-difluoro-11beta-hydroxypregna-1,4-diene-3,20-dione and related 2-halogenated compounds” (J Med Chem, 1977).

The test system of series [1] is Rattus norvegicus. In words: Antiinflammatory activity in rat assessed as inhibition of cotton pellet-induced granuloma weight administered topically measured per pellet. It is filed as functional. Put shortly: (§1)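 Cotton-pellet granuloma test in rats; compounds suspended in 0.5% aqueous carboxymethylcellulose applied directly to the pellets, doses up to 40 µg/pellet; at least eight rats per dose. Granuloma and thymus weights converted to mg/100 g body weight. ED30 (30% inhibition) derived from log dose–response least-squares lines with 95% confidence limits, or approximated from eye-fit linear plots.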

Series [2] deals with Rattus norvegicus. Nature of the series: Thymolytic activity in rat assessed as inhibition of thymus weight administered topically measured per pellet. It is filed as organism-based. Conditions: in vivo, topical_or_ocular. Put shortly: as §1
For series [3], the system named is Rattus norvegicus. In words: Antiinflammatory activity in po dosed rat assessed as inhibition of cotton pellet-induced granuloma weight administered bid for 7 days. The format is functional, organism-based. Put shortly: (§2)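 Rat cotton-pellet granuloma test; compounds suspended in 0.5% carboxymethylcellulose in water given orally daily for seven consecutive days, doses up to 12.5 mg/kg die; at least eight rats per dose. Granuloma and thymus weights expressed as mg/100 g body weight. ED30 (30% inhibition) from log dose–response least-squares regression with 95% confidence limits, or extrapolated from eye-fit plots.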

The subject of series [4] is Rattus norvegicus. In words: Thymolytic activity in po dosed rat assessed as inhibition of thymus weight administered bid for 7 days. The format is organism-based. Particulars: in vivo, 168 h. The essentials:
as §2

Series [5] has as its system Rattus norvegicus. Nature of the series: Mineralocorticoid activity in rat assessed as sodium retention up to 1 mg/kg, sc. The format is ADME, organism-based. The arrangement: dose 1 mg/kg, route subcutaneous. Particulars: in vivo.

Calls of active or inactive are those of the source. The rule behind the calls is not given here.

As to `CC(=O)OCC(=O)[C@@]1(OC(C)=O)CC[C@H]2[C@@H]3C[C@@H](F)C4=CC(=O)C(Br)=C[C@]4(C)[C@@]3(F)[C@@H](O)C[C@@]21C` [HALOPREDONE ACETATE], the ED30 is 0.01 µg with Rattus norvegicus [1] and above 1000 µg in the series with Rattus norvegicus [2]. In the series on Rattus norvegicus [3], the outcome was inactive. Further, the Activity result with Rattus norvegicus [4] and with Rattus norvegicus [5] was “Non-toxic” in each case.
For `C[C@]12C=C(Cl)C(=O)C=C1[C@H](F)C[C@H]1[C@@H]3CC[C@](O)(C(=O)CO)[C@@]3(C)C[C@H](O)[C@@]12F`, the ED30 in the series with Rattus norvegicus [1] and with Rattus norvegicus [2] was above 40 µg throughout.
Regarding `CC1(C)O[C@@H]2C[C@H]3[C@@H]4C[C@H](F)C5=CC(=O)C=C[C@]5(C)[C@@]4(F)[C@@H](O)C[C@]3(C)[C@]2(C(=O)CO)O1` [FLUOCINOLONE ACETONIDE], the values for the ED30 in the series with Rattus norvegicus [1] and with Rattus norvegicus [2] were 1.02 µg and 5 µg, respectively.
As for `CC(=O)OCC(=O)[C@@]1(O)CC[C@H]2[C@@H]3C[C@H](F)C4=CC(=O)C=C[C@]4(C)[C@@]3(F)[C@@H](O)C[C@@]21C`, the results for the ED30 in the series on Rattus norvegicus [1] and with Rattus norvegicus [2] were 40 µg and 20 µg, respectively.
For `CC(=O)OCC(=O)[C@@]1(O)CC[C@H]2[C@@H]3C[C@@H](F)C4=CC(=O)C(Cl)=C[C@]4(C)[C@@]3(F)[C@@H](O)C[C@@]21C`, the ED30 with Rattus norvegicus [1] is 9 µg; with Rattus norvegicus [2] it was above 40 µg.
On the same counts, the results for `C[C@]12C=CC(=O)C=C1[C@@H](F)C[C@H]1[C@@H]3CC[C@](O)(C(=O)CO)[C@@]3(C)C[C@H](O)[C@@]12F` are 40 µg and 20 µg.
Turning to `CC(=O)OCC(=O)[C@@]1(OC(C)=O)CC[C@H]2[C@@H]3C[C@@H](F)C4=CC(=O)C(Cl)=C[C@]4(C)[C@@]3(F)[C@@H](O)C[C@@]21C`, the ED30 with Rattus norvegicus [1] is 0.45 µg; in the series with Rattus norvegicus [2], above 40 µg. Also, the result with Rattus norvegicus [3] was inactive. Besides, the Activity entry with Rattus norvegicus [4] is given as “Non-toxic”.
`CC(=O)OCC(=O)[C@@]1(OC(C)=O)CC[C@H]2[C@@H]3C[C@H](F)C4=CC(=O)C=C[C@]4(C)[C@@]3(F)[C@@H](O)C[C@@]21C`: the ED30 with Rattus norvegicus [1] was determined as 0.1 µg; in the series with Rattus norvegicus [2] it was 5 µg. Further, the outcome with Rattus norvegicus [3] was inactive. Further, the Activity result in the series with Rattus norvegicus [4] is “Non-toxic”.
Turning to `C[C@]12C=C(Br)C(=O)C=C1[C@H](F)C[C@H]1[C@@H]3CC[C@](O)(C(=O)CO)[C@@]3(C)C[C@H](O)[C@@]12F`, the ED30 with Rattus norvegicus [1] and in the series on Rattus norvegicus [2] was above 40 µg each time.
On to `CC(=O)OCC(=O)[C@@]1(O)CC[C@H]2[C@@H]3C[C@@H](F)C4=CC(=O)C(Br)=C[C@]4(C)[C@@]3(F)[C@@H](O)C[C@@]21C`, for which the ED30 in the series with Rattus norvegicus [1] is 40 µg; in the series on Rattus norvegicus [2] it was above 40 µg.
With `CC(=O)OCC(=O)[C@@]1(OC(C)=O)CC[C@H]2[C@@H]3C[C@H](F)C4=CC(=O)C(Br)=C[C@]4(C)[C@@]3(F)[C@@H](O)C[C@@]21C`, the ED30 with Rattus norvegicus [1] and in the series on Rattus norvegicus [2] was above 40 µg in each case. Further, the result in the series with Rattus norvegicus [3] was inactive. Moreover, in the series on Rattus norvegicus [4], the Activity entry is listed as “Non-toxic”.
On to `CC(=O)OCC(=O)[C@@]1(OC(C)=O)CC[C@H]2[C@@H]3C[C@H](F)C4=CC(=O)C(Cl)=C[C@]4(C)[C@@]3(F)[C@@H](O)C[C@@]21C`, for which the ED30 is above 40 µg in the series on Rattus norvegicus [1] and 40 µg with Rattus norvegicus [2]. Moreover, the outcome in the series on Rattus norvegicus [3] was inactive. For the same compound, the Activity result with Rattus norvegicus [4] is on record as “Non-toxic”.
Regarding `CC(=O)OCC(=O)[C@@]1(OC(C)=O)CC[C@H]2[C@@H]3C[C@@H](F)C4=CC(=O)C=C[C@]4(C)[C@@]3(F)[C@@H](O)C[C@@]21C`, the ED30 in the series on Rattus norvegicus [1] was 40 µg; with Rattus norvegicus [2], above 40 µg. Also, in the series with Rattus norvegicus [4], the Activity entry was “Non-toxic”.
For the compound `CC(=O)OCC(=O)[C@@]1(O)CC[C@H]2[C@@H]3C[C@@H](F)C4=CC(=O)C=C[C@]4(C)[C@@]3(F)[C@@H](O)C[C@@]21C`, the ED30 in the series with Rattus norvegicus [1] and in the series with Rattus norvegicus [2] was above 40 µg in each case.
Consider `C[C@]12C=CC(=O)C=C1[C@H](F)C[C@H]1[C@@H]3CC[C@](O)(C(=O)CO)[C@@]3(C)C[C@H](O)[C@@]12F`, for which the ED30 in the series with Rattus norvegicus [1] and with Rattus norvegicus [2] was above 40 µg each time.
